# Shown are actives, neighbours in structure and some others; about 4.6% of the full set was active somewhere.
# TAAR1 antagonist: human TAAR1 antagonists, primary screen, Fluo-8 calcium fluorescence, CHO RD-HGA16 cells. 360,000 compounds, 1.5% hits. Trace amine-associated receptor 1 (Homo sapiens), Q96RJ0. AID 624466, 2012. inhibition, % at 3 µM. antagonist;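 active means inhibition above a per-plate cutoff, the mean inhibition of test compounds on that plate plus 3 SD, cut at about 49% in these data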;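 further: 0% = DMSO plus EC80 beta-PEA response and 100% = DMSO alone without agonist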
# Target sequence (Q96RJ0 whole entry, looked up): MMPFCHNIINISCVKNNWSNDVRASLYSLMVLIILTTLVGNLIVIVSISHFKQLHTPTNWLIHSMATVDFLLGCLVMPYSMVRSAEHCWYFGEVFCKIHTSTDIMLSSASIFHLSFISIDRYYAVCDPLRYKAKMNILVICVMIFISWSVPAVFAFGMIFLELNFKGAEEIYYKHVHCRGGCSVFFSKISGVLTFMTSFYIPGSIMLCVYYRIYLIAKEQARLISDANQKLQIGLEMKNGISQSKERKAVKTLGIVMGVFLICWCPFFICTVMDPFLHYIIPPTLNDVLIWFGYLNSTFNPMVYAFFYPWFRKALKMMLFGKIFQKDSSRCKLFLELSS
#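 System: RD-HGA16 CHO cells with stable hTAAR1 and Gα16 | Probe or stimulus: EC80 β-phenethylamine stimulus | Dosing: 3 µM, single point | Times: Dye loading 75 min at 37 °C, then 30 min room temperature | Measured by: Fluo-8 calcium-sensitive fluorescence | Read-out basis: % inhibition of agonist calcium response | Replicates: n of 1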
# CHO parental Ca: ATP-evoked calcium signal inhibitors, parental CHO, primary screen, counter-screen for OX1R antagonist project, cell-based, fluorescence, Fluo-8 calcium dye; parental CHO-K1, ATP-induced calcium, Fluo-8 fluorescence; inhibition, % at 5.6 µM; 330,000 compounds, 0.63% hits;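 active means inhibition above that plate's mean sample inhibition plus 3 SD, cut at about 26% in these data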;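 further: 0% = ATP-challenged DMSO wells and 100% = DMSO wells without ATP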
#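 Measured by: calcium-sensitive Fluo-8 fluorescence / Test system: CHO parental line / Controls: ATP-challenged DMSO wells low, unchallenged DMSO wells high / Measure: % inhibition / Compound: single nominal dose of 5.6 µM per compound / Replicates: single well per compound, no replicates / Reagent: ATP as calcium-mobilizing challenge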
# OX1R antag-1: antagonists of human orexin 1 receptor (OX1R). Orexin/Hypocretin receptor type 1 (Homo sapiens), O43613. OX1R-expressing cells, FRET antagonist read-out. inhibition, % at 6.6 µM. 330,000 compounds, 1.8% hits; in the data active means inhibition mostly above about 38%, no sharp cut-off; inactive means mostly below about 40%;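 further: 0% = agonist challenge alone and 100% = reference antagonist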
# OX1R antag-2: OX1R (HCRTR1) antagonists, primary screen, fluorescence, CHO/OX1R cells, Fluo-8 calcium, orexin A; Orexin/Hypocretin receptor type 1 (Homo sapiens), O43613; Fluo-8 calcium fluorescence; inhibition, % at 5 µM; 330,000 compounds, 0.43% hits; AID 434989, 2010;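 active means inhibition above its plate's threshold, mean inhibition of all tested compounds on the plate plus 3 SD, cut at about 37% in these data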;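 further: 0% = orexin A challenge wells and 100% = SB-334867-A antagonist wells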
# GPR7 antagonist: GPR7 receptor antagonists, primary screen, cell-based, fluorescence, single concentration; Neuropeptides B/W receptor type 1 (Homo sapiens), P48145; GPR7-expressing cells, fluorescence antagonist assay; inhibition, % at 4.4 µM; 290,000 compounds, 1.1% hits; AID 1861, 2009; in the data active means inhibition above about 16%, passing the limit was not always enough;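 further: cells stimulated with the agonist NPW; 0% = agonist with vehicle and 100% = vehicle without agonist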
# Target sequence (P48145 whole entry, looked up): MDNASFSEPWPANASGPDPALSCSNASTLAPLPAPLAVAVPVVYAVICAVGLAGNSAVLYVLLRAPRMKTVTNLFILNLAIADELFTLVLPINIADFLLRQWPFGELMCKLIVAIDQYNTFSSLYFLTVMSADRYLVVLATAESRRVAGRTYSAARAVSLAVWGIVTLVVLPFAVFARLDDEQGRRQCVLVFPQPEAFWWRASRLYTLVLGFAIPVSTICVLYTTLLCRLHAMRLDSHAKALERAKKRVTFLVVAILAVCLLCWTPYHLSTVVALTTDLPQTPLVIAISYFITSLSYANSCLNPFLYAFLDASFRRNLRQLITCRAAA
# TAAR1 ag: human TAAR1 agonists, primary screen, Fluo-8 calcium fluorescence, CHO RD-HGA16 cells; Trace amine-associated receptor 1 (Homo sapiens), Q96RJ0; vehicle wells 0%, saturating PEA agonist 100%; activation, % at 3 µM; 360,000 compounds, 0.99% hits; AID 624467, 2012;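 active means activation above the mean activation of all test compounds in the run plus 3 SD, cut at about 38% in these data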
#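 Repeats: no replicates (n 1) | Material: CHO-derived RD-HGA16 cells with stable Gα16 and human TAAR1 | Technique: Kinetic Fluo-8 calcium fluorescence | Schedule: 17-24 h seeding, 75 min 37 °C dye, 30 min RT | Evaluation: % activation from peak over basal fluorescence ratio, DMSO-to-PEA scaled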
# Numbers without * were called inactive; · = no result given.
SMILES,TAAR1 antagonist,CHO parental Ca,OX1R antag-1,OX1R antag-2,GPR7 antagonist,TAAR1 ag
O=C(/C=C(\Nc1ccccc1)c1ccccc1)c1ccccc1,17,·,·,·,·,1
O=[N+]([O-])c1cccnc1N1CCOCC1,10,0,10,6,0,5
CN(Cc1c(F)cccc1Cl)C(=O)c1ccc(NS(=O)(=O)c2ccc3[nH]c(=O)[nH]c3c2)cc1,-9,-6,15,-20,·,1
Cc1ccc(C)c(OCCCNCc2ccccc2)c1,-23,-22,5,-12,-5,16
Nc1c(Cl)ncnc1N/N=C/c1ccccn1,8,-6,92*,1,-4,0
CCOC(=O)CC(NC(=O)c1cccc2c1C(=O)N(Cc1cccnc1)C2)c1ccc(OC(C)C)cc1 (stereo not drawn),39,-3,48*,-16,-11,8
COc1ccc(C(=O)NC2CC(C)(C)Cc3occc32)cc1 (stereo not drawn),-4,-10,-3,-27,4,-4
Cc1ccccc1OCCCCc1c(C)n[nH]c1C,0,6,39,-1,2,5
O=C(Nc1cccc2cccnc12)c1cccc([N+](=O)[O-])c1,-6,-16,16,-10,-15,0
C/C(=N/NC(=O)CN(c1ccccc1)S(=O)(=O)c1ccccc1)c1ccccc1O,-4,0,50*,-24,-2,1
O=C(Nc1ccc(-c2nc3ccccc3o2)c(O)c1)c1cc(-n2cnnc2)ccc1Cl,29,32*,17,11,-5,10
O=C(Nc1ncc(Cc2ccc(SC(F)F)cc2)s1)c1ccccc1,31,8,14,8,2,44*
CSCCC(NS(=O)(=O)c1ccc(Cl)cc1)C(=O)OCC(=O)c1c(C)[nH]c2ccccc12 (stereo not drawn),81*,82*,76*,79*,12,19
COc1ccc(/C=N/NC(=O)CCn2c3ccccc3c3ccccc32)cc1OC,16,-19,59*,7,-3,16
O=C(N/N=C/c1sc(N2CCOCC2)nc1-c1ccccc1)c1ccc(O)cc1,22,-14,16,-7,8,2
C/C(=N\NC(=O)Cn1nc(C)c([N+](=O)[O-])c1C)c1ccc(Cl)s1,-16,-16,12,-23,-15,1
Cn1nnnc1SCC(=O)Nc1ccccc1-c1ccccc1,-9,-11,10,-15,16*,6
Cc1csc2c(N3CCN(C(=O)Nc4ccc(Cl)c(Cl)c4)CC3)ncnc12,16,21,36,43*,-8,10
COc1ccccc1N1CCN(CC(=O)Nc2ccccc2C(=O)NCCc2ccccc2)CC1,55*,-16,0,-14,·,11
N/C(=N\OC(=O)CCCCCN1C(=O)c2ccccc2C1=O)c1ccccc1,12,-13,62*,-9,5,-3
O=C(c1ccco1)N(CCC(c1ccccc1)c1ccco1)Cc1ccc(F)cc1 (stereo not drawn),·,6,1,4,17,·
O=C(C[n+]1ccccc1)N/N=C/c1cc(Br)cc(Br)c1O,·,4,29*,-4,1,·
COc1ccccc1C=NNC(=O)NN=Cc1ccccc1OC,-3,·,·,·,·,-1
Cc1ccccc1Nc1nc(N)nc(CSc2nc3ccccc3s2)n1,-1,-34,67*,2,-9,1
Cc1ccc(Nc2ccc3nonc3c2[N+](=O)[O-])cc1,-3,-17,64*,-7,4,2
SMILES,TAAR1 antagonist,CHO parental Ca,OX1R antag-1,OX1R antag-2,GPR7 antagonist,TAAR1 ag
COc1cc(NC(=O)NNC(=O)c2cc3occc3n2C)cc(OC)c1OC,-21,-9,5,-17,-6,0
O=C(c1ccc(S(=O)(=O)Cc2ccccc2Cl)c([N+](=O)[O-])c1)N1CCOCC1,-4,-13,16,-35,-3,4
Cc1ccc(-n2c(=O)c3ccccc3n(CC(=O)NCc3ccco3)c2=O)cc1,-21,-10,5,-14,3,10
Cc1ccc(CN(c2ccc(C(=O)NCc3ccccn3)cc2)S(C)(=O)=O)cc1,17,-7,20,-6,5,38*
CN(CCOc1ccc(-c2ccn(S(=O)(=O)c3ccc(Cl)cc3)n2)cc1)c1ccccn1,5,-7,39,-5,19*,10
CC(CCc1ccccn1)C(=O)c1ccccc1 (stereo not drawn),11,·,·,·,·,1
COc1cccc(-c2csc3ncnc(Sc4nnnn4C)c23)c1,7,-27,9,-7,·,2
Cc1cc(SCC(=O)N(C)C2CCCCC2)nc2ccccc12,11,-14,36*,-3,·,23
Cc1cc(C)cc(NC(=S)/C(=C(\[O-])c2ccc(Cl)cc2Cl)[n+]2ccccc2)c1,3,-12,6,-27,16*,-1
Cc1ccccc1OCC(=O)N(Cc1nnc(-c2ccc(Cl)cc2)o1)C(C)C,4,-38,39*,9,·,1
CCOC(=O)c1ccccc1N=N/C(C(C)=O)=C(/C)O,-22,-3,-3,-13,-8,-2
CC(c1ccccc1)N1CCN(C(=O)CCl)CC1 (stereo not drawn),-2,4,7,5,-3,0
CC(C)(C)C1CCC(CN2C(Nc3ccccc3)=NC[C@@H]2Cc2ccccc2)CC1 (stereo partly drawn),36,31,3,51,·,74*
O=C(COc1ccccc1C(=O)O)Nc1nc2ccc([N+](=O)[O-])cc2s1,-7,42*,59*,37,-13,8
Cc1cccc(CN2CCc3c([nH]c4ccccc34)C2)c1,-10,3,11,-12,18,1
Cc1ccc(F)cc1N=Cc1c(O)c2ccccc2oc1=O,·,-4,58*,-20,-12,·
CCc1ccc(/C=C/C(=O)C2C(=O)c3ccccc3C2=O)cc1,14,35*,22,8,4,21
O=C(Nc1ccccc1C(F)(F)F)c1ncn[nH]1,-17,6,6,-8,-15,0
CC(C)Oc1ccc(F)cc1-c1cc(C(=O)NCc2ccc(C(F)(F)F)cc2)[nH]n1,54*,·,·,·,·,2
CC(=NNc1nc2ccccc2s1)c1ccncn1,64*,·,·,·,·,34

# Assay outcomes deposited in PubChem BioAssay by The Scripps Research Institute Molecular Screening Center.
